M5 antag = antagonists of human muscarinic M5 receptor (CHRM5); P08912; CHO-hM5 cells, Fluo-8 calcium fluorescence, ACh EC80; inhibition, % at 3 µM; 360,000 compounds, 0.59% hits; AID 624040;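 active = inhibition above a per-plate cutoff, the mean of that plate's test compounds plus 3 SD, cut at about 27% in these data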
M4 antag = CHRM4 antagonism in calcium assay. 360,000 compounds, 0.73% hits. inhibition, % at 3 µM. AID 624125. CHO-hM4 cells, ACh EC80, Fluo-8 calcium fluorescence;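 active = inhibition above its plate's cutoff, the mean inhibition of sample wells plus 3 SD, cut at about 27% in these data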
Target sequence (P08173 whole entry, looked up): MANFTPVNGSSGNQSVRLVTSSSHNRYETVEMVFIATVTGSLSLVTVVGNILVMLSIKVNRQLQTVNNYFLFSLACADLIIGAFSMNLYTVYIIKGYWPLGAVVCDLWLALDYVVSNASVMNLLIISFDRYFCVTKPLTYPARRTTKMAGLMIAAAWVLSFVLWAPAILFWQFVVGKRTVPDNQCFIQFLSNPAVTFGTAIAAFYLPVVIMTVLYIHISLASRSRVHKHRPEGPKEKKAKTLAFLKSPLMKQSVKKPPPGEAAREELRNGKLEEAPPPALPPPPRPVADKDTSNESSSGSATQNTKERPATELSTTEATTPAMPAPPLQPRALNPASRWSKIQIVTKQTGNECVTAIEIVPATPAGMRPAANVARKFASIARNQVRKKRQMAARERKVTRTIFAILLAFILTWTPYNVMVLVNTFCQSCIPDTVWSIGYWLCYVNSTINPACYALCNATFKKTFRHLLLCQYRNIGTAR
CHRM4 agonist = agonists of human muscarinic M4 receptor (CHRM4). P08173. CHO-K1 hM4/Gqi5, Fluo-8 calcium fluorescence; vehicle 0%, full acetylcholine response 100%. activation, % at 3 µM. 360,000 compounds, 0.14% hits;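 active = activation above the run mean over all test wells plus 3 SD, cut at about 32% in these data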;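 also: peak over basal fluorescence ratio per well then scaled between controls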
M4 PAM = positive allosteric modulators of human muscarinic M4 receptor. P08173. activation, % at 3 µM. 360,000 compounds, 0.4% hits. CHO-K1 hM4/Gqi5, Fluo-8 calcium fluorescence, ACh EC20; 0% = ACh EC20, 100% = maximal ACh. AID 624126;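 active = activation above its plate's cutoff, the mean activation of sample wells plus 3 SD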
M5 PAM = CHRM5 positive allosteric modulation. P08912. CHO-K1 hM5, Fluo-8 calcium, ACh EC20 PAM; 0% = ACh EC20, 100% = ACh EC100. activation, % at 3 µM. 360,000 compounds, 0.3% hits. AID 624038;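 active = activation above the run cutoff, the mean activation of all test compounds plus 3 SD, cut at about 18% in these data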
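system = human M5 receptor in CHO-K1 cells | compound = one concentration, 3 µM final (nominal) | schedule = Post-acetylcholine fluorescence recording 140 s | signal = Fluo-8 calcium dye fluorescence, kinetic read | benchmarks = low control EC20 acetylcholine (0%), high control EC100 acetylcholine (100%) | repeats = singlicate, one well per test compound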
CHRM5 agonist = CHRM5 agonism in calcium assay. P08912. CHO-K1 hM5 cells, Fluo-8 calcium fluorescence; 0% DMSO wells, 100% maximal acetylcholine response. activation, % at 3 µM. 360,000 compounds, 0.19% hits;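 active = activation above the run's mean over test compounds plus 3 SD, cut at about 23% in these data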;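 also: signal is peak over basal fluorescence ratio across the kinetic read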
Of the large screens only hits and unclear results are named; the others gave an inactive call. Sampled rows, rich in hits. Any-hit rate of the full collection: about 1.8%.

COc1ccc2nc(-c3ccccc3)[nH]c(=O)c2c1	none
CC1=CC(=O)C=C(C)C1=NOc1ccc([N+](=O)[O-])cc1	none
O=C(CCc1ccccc1)NC(NC(=S)Nc1ccc(Br)cc1)C(Cl)(Cl)Cl (configuration not stated)	none
COC(=O)c1cnn(-c2ccccc2)c1C(OC)OC	M5 PAM 22.1
CC(=O)Nc1cnc(-c2ccc3c(c2)OCO3)cn1	none
O=C1NC(=S)S/C1=C\C=C\c1ccc([N+](=O)[O-])o1	M5 antag 48.0, M4 antag 68.2, CHRM5 agonist 25.5
CCCn1c(NC(=O)CN2C(=O)NC3(CCCCC3)C2=O)nc2ccccc21	none
CN1CCN(NC(=O)C23CC4CC(CC(C4)C2)C3)CC1	none
O=[N+]([O-])c1cc2cccnc2c2ncccc12	M4 PAM 12
COc1cccc(CNc2nc3cc(-c4ccc(C(=O)N5CCN(C)CC5)cc4)sc3c(=O)n2C)c1	none
CC(C)CC(NC(=O)c1ccc(Cl)cc1Cl)C(=O)O (configuration not stated)	M5 PAM 19
S=C1NCN(Cc2ccccc2)CN1C1CCCCC1	M5 PAM 21
N#C/C(=C/c1ccccc1)C(=O)NCc1ccccc1	none
CC1(C)N=C(N)N=C(N)N1c1ccc(Oc2ccc(Cl)cc2)c(Cl)c1	M5 antag 33
COCCn1c(N)c(N(Cc2ccccc2)C(=O)Cc2c(Cl)cccc2Cl)c(=O)[nH]c1=O	none
CCCCOc1ccc(C(=O)NCC(=O)OCCCOC(=O)CNC(=O)c2ccc(OCCCC)cc2)cc1	none
COc1ccc(C(=O)COc2ccc(C(C)=O)cc2OC)cc1OC	none
COc1ccc(-n2c(=O)[nH]cc(C(=O)Nc3ccc4c(c3)OCO4)c2=O)cc1OC	none
CCNc1nc(NCC)n2c(SCC(=O)Nc3cccc(Cl)c3)nnc2n1	M5 PAM 22
O=C(CSc1nnc(Cc2ccccc2)o1)N1CCc2ccccc21	none
O=C(O)c1cccc(Nc2nc3ccccc3nc2NS(=O)(=O)c2cccs2)c1	M4 PAM 18.1
O=C(/C=C/c1ccccc1)NNC(=O)c1ccco1	none
Cc1ccccc1C(=O)NC1CCN(Cc2nnnn2C(C)(C)C)CC1	none
COc1ccc(-c2nc3cc(C)c(Br)c(C)n3c2Cc2ccsc2)cc1OC	none
CCOc1cc(C(=O)Nc2ccc(N3CCN(C(C)=O)CC3)cc2)cc(OCC)c1OCC	M5 PAM 18.1
COc1ccc(N2C(=O)c3cccc4c(N(C)CCO)ccc(c34)C2=O)cc1	CHRM5 agonist 24
C(#Cc1ccccc1)C[N+]1(CC#Cc2ccccc2)CCCCC1	M5 antag 43, M4 antag 33
COc1cccc(-c2ccc3c(c2)N(Cc2ccc(F)cc2)C(=O)C(C)S3)c1 (configuration not stated)	none
COc1cccc(C(C(=O)NC2CCCC2)N(Cc2ccc(C)cc2)C(=O)c2ccco2)c1OC (configuration not stated)	M5 PAM 28
CCC(=O)N1CCc2cc(S(=O)(=O)CCC(=O)N3CCN(c4ccc(Cl)cc4)CC3)ccc21	M5 antag 27.9
Cc1sc2ncn3c(C)nnc3c2c1C	M4 PAM 19
c1ccc(-c2nc3ccccn3c2NCc2ccc3c(c2)OCO3)cc1	none
COC(=O)CSc1ccc(S(=O)(=O)N2CCC(C)CC2)cc1[N+](=O)[O-]	M4 PAM 25
O=C(C(Cc1ccccc1)n1cccc1)N1CCN(c2ccccc2)CC1 (configuration not stated)	none
O=C(O)/C=C/C(=O)NCCC(c1ccccc1)c1ccccc1	none
O=C(NCCC1CCCCN1S(=O)(=O)c1ccccc1)C(=O)NCc1ccccn1 (configuration not stated)	none

Screening results (PubChem BioAssay)
